Results on 1 compound are retold here after ChEMBL document CHEMBL3414459, “Phenolic thio- and selenosemicarbazones as multi-target drugs” (Eur J Med Chem, 2015).

Active and inactive are the calls of the source. The rule behind the calls is not given here.

The nature of data set [1]: Antioxidant activity assessed as H2O2 scavenging activity at 100 uM incubated for 20 mins by phenol red based assay. The format is physicochemical. The method in brief:
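Compound at 100 µM final, or DMSO control, in 0.1 M phosphate buffer pH 7.4 with H2O2 and 0.1 M NaCl, incubated in the dark at 37 °C for 20 min. Phenol red (0.2 mg/mL) and horseradish peroxidase (0.1 mg/mL) added, 15 min at 37 °C. NaOH added, 10 min at rt, A610 read. % reduction = (A_control − A_sample)/A_control × 100.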

A short description of data set [2]: Antioxidant activity assessed as DPPH free radical scavenging activity incubated for 30 mins. The format is physicochemical. The method in brief:
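DPPH in HPLC-grade solvent mixed with compound in DMSO at 7 concentrations, or with DMSO alone as control. Kept in the dark at rt for 30 min, then A515 read against a blank. % DPPH remaining = A_sample/A_control × 100, plotted against concentration; EC50 taken from the straight line. Triplicate.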

Data set [3] concerns T47D. Briefly: Potency index, ratio of GI50 for 5-fluorouracil to GI50 for compound against human T47D cells after 48 hrs by sulforhodamine B assay. The format is functional.
The test system of data set [4] is WiDr. Nature of the data set: Potency index, ratio of GI50 for cisplatin to GI50 for compound against human WiDr cells after 48 hrs by sulforhodamine B assay. The format is functional.
Data set [5] concerns HeLa. Nature of the data set: Antiproliferative activity against human HeLa cells after 48 hrs by sulforhodamine B assay. The format is functional. The method in brief: (§1)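 Exponentially growing cells trypsinized into penicillin/streptomycin medium, >97% viable by trypan blue. Seeded per well: 10,000 (A549, HBL-100, HeLa, SW1573), 15,000 (T-47D), 20,000 (WiDr). Treatment began day 1, DMSO stocks 40 mM, 0.25% DMSO as control, triplicate, 48 h. Cells fixed with cold TCA 60 min at 4 °C, SRB stained, OD492 read, medium background subtracted.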

Data set [6] deals with T47D. Nature of the data set: Potency index, ratio of GI50 for cisplatin to GI50 for compound against human T47D cells after 48 hrs by sulforhodamine B assay. The format is functional.
For data set [7], the system named is T47D. Nature of the data set: Antiproliferative activity against human T47D cells after 48 hrs by sulforhodamine B assay. The format is functional. The procedure, abridged:
as §1

In data set [8] the test system is A549. Nature of the data set: Antiproliferative activity against human A549 cells after 48 hrs by sulforhodamine B assay. The settings on record: A549, 48 h. The format is functional. The method in brief:
as §1

For data set [9], the system named is WiDr. Nature of the data set: Potency index, ratio of GI50 for 5-fluorouracil to GI50 for compound against human WiDr cells after 48 hrs by sulforhodamine B assay. The format is functional.
The nature of data set [10]: Antiproliferative activity against human HBL100 cells after 48 hrs by sulforhodamine B assay. The format is functional. Particulars: HBL-100, 48 h. The method in brief:
as §1

Data set [11] can be described thus: Antioxidant activity assessed as inhibition of the lipid peroxidation at 0.74 mM incubated for 24 hrs by ferric thiocyanate method. Particulars: 740 µM. The format is physicochemical. The method in brief:
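Ferric thiocyanate method at 0.74 mM. 10.0 mM DMSO stock combined with methanolic linoleic acid in 0.2 M phosphate buffer pH 7.0. AAPH added, then 24 h at 50 °C in the dark; DMSO served as control. An aliquot was diluted in H2O–DMSO with NH4SCN and FeCl2 in HCl. After 3 min at rt, A546 read. % inhibition relative to control.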

For data set [12], the system named is HeLa. Nature of the data set: Potency index, ratio of GI50 for 5-fluorouracil to GI50 for compound against human HeLa cells after 48 hrs by sulforhodamine B assay. The format is functional.
Data set [13] in a line: Inhibition of baker's yeast alpha-glucosidase using p-nitrophenyl-alpha-D-glucopyranoside substrate assessed as reduction in p-nitrophenolate formation at 500 uM. Particulars: Saccharomyces bayanus. The method in brief:
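α-Glucosidase in 0.1 M phosphate buffer pH 6.8 with p-nitrophenyl-α-D-glucopyranoside at K_M (250 µM; K_M 0.25 mM). Inhibitor at 500 µM final or DMSO, DMSO 5% v/v.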

Data set [14] concerns Saccharomyces bayanus. Briefly: Un-competitive inhibition of baker's yeast alpha-glucosidase using p-nitrophenyl-alpha-D-glucopyranoside substrate assessed as reduction in p-nitrophenolate formation by Lineweaver-Burk plot. The method in brief: (§2)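 Same α-glucosidase conditions: pH 6.8 phosphate buffer, 25 °C, A400 for p-nitrophenolate, 5% DMSO. Done for inhibitors exceeding 50% inhibition at 500 µM. Rates measured at 5 substrate concentrations from 0.25 to 4.0 K_m, each at a fixed inhibitor concentration, using 2–3 inhibitor concentrations. Lineweaver–Burk double reciprocal plots gave the inhibition mode and constants K_ia (E) and K_ib (ES).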

Data set [15] in a line: Inhibition of baker's yeast alpha-glucosidase using p-nitrophenyl-alpha-D-glucopyranoside substrate assessed as inhibition constant for enzyme-substrate-compound binding by measuring reduction in p-nitrophenolate formation. The method in brief: as §2
The test system of data set [16] is WiDr. Briefly: Antiproliferative activity against human WiDr cells after 48 hrs by sulforhodamine B assay. The format is functional. The method in brief: as §1
Data set [17] relates to SW1573. Nature of the data set: Antiproliferative activity against human SW1573 cells after 48 hrs by sulforhodamine B assay. The format is functional. The settings on record: SW1573, 48 h. The procedure, abridged:
as §1

As for `Oc1ccc(/C=N/NC(=[Se])Nc2cccc3ccccc23)cc1`, the “inhibition (INH)” value in data set [1] was found to be 53.1%; in data set [11], 23.3%. For the same compound, the EC50 in [2] turned out to be 21700 nM. For the same compound, the RatioGI50 in data set [3] came to 19; in data set [4] it was 11; in data set [6], 6; in [9], 21; in data set [12], 6.5. For the same compound, the GI50 was determined as 2200 nM in data set [5]; 2500 nM in data set [7]; 1300 nM in data set [8]; 2100 nM in data set [10]; 2300 nM in data set [16]; 2300 nM in [17]. Moreover, the inhibition in [13] stood at 100%. In data set [14], the inhibition entry is “Active”. Besides, the Ki in data set [15] worked out at 59000 nM.
